Variants at the floor of the assay were thinned out.

Drawing on the RNAGym collection of RNA variant scans (doi:10.1126/science.aae0568), this text covers yeast fitness for 38 variants.

B1: tRNA (parent)
chain: GUUCCGUUGGCGUAAUGGUAACGCGUCUCCCUCCUAAGGAGAAGACUGCGGGUUCGAGUCCCGUACGGAACG

Variants of B1 are the subject of the data set. Description: yeast fitness relative to wild type (ratio to wild type); higher = fitter; tRNA-Arg(CCU), competitive growth, 37 C, YPD. Summed up:
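For this measurement, the tRNA-Arg(CCU) gene was varied by chemical synthesis at a 3% per-site mutation rate across 69 sites, and each variant was placed at the native genomic locus in Saccharomyces cerevisiae. The pooled strains went through a 24-hour competition in YPD at 37°C in six parallel replicates, with amplicons from start and end populations read by 100-nucleotide paired-end sequencing. Darwinian fitness relative to wild type followed from the change in each genotype's frequency. Genotypes needed ≥ 100 starting reads, and estimates < 0.5 were set to 0.5.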
For GUGCCGUUGGCGUAAUGGUAACGCGUCUCCCUCCUAAGGAGAAGGCUGGGGGUUCGAGUCCCGUACGGAACG [U3G A45G C49G], the yeast fitness came out at 0.633.

Regarding GUGCCGUUGGCGUAAUGGUAACGCGUCUCCCUCCUAAGGAGAAGCCUGCGGGUUCGAGUCCCGUACGGUACG [U3G A45C A69U], the yeast fitness amounted to 1.08.

For the variant GUGCCGUUGGCGUAAUGGUAACGCGUCUCCCUCCUAAGGAGAAGACUGCGGGUUCGAGUCCCGUACGGUACG [U3G A69U], the yeast fitness worked out at 0.924.

On to GUGCCGUUGGCGUAAUGGUAACGCGUCUCCCUCCUAAGGAGAAGCCUGCGGGUUCGAGUCCCGUACGGAUCG [U3G A45C A70U], for which the yeast fitness is 0.857.

For the variant GUGCCGUUGGCGUAAUGGUAACGCGUCUCCCUCCUAAGGAGAGGACUGCGGGUUAGAGUCCCGUACGGAACG [U3G A43G C55A], the yeast fitness is 0.536.

Consider GUGACGUUGGCGUAAUGGUAACGCGUCUCCCUCCUAAGGUGAAGACUGCGGGUUCGGGUCCUGUACGGAACG [U3G C4A A40U A57G C62U], for which the yeast fitness is at most 0.5.

As for GUGCCGUUGGCGUAAUGGUAACGCGUCUCCCUCCUAAGGAGUAGACUGCGGGUUCGAGUCCCGUACGGAACG [U3G A42U], the yeast fitness came to 0.758.

For GUGCCGUUGGCGUAAUGGUAACGCGUCUCCCUCCUAAGGAGCAGACUGCGGGUUCGAGUCCCGUACGGAACG [U3G A42C], the yeast fitness turned out to be 0.754.

GUGCCGUUGGCGUAAUGGUAACGCGUCUCCCUCCUCAGGAGAAGCCUGCGGGUUCGAAUCCCGUACGCAUCG [U3G A36C A45C G58A G68C A70U]: the yeast fitness is at most 0.5.

Turning to GUGCCGUUGGCGUAAUGGUACCGCGUCUCCCUCCUAAGGAGAAGAUUGCGGGUUCGAGUCCCGUACGGAACG [U3G A21C C46U], the yeast fitness was determined as 0.505.

GUGACGUUGGCGUAAUGGUAACGCGUCUCCCUCCUAAGGUGAAGACUGCGGGUCCGAGUCCCGUACGGAACG [U3G C4A A40U U54C]: the yeast fitness is at most 0.5.

For the variant GUGCCGUUGGCGUAAUGGUAACGCGUCUCCCUCCUAAGGAGAAGCCUGCGGGUUCGAGUCCCGUACGGAACG [U3G A45C], the yeast fitness is 0.973.

GUGCCGUUGGCGUAAUGGUAACGCGUCUCCCUCCUAAGGAGAAGGCUGCGGGUUCGAGUCCCGUACGGAACG [U3G A45G]: the yeast fitness was determined as 1.

In the case of GUGCCGUUGGCGUAAUGGUAACGCGUCUCCCUCCUAAGGAGAAGACUGCGGGUUCGGGUCCCGUACGGAACG [U3G A57G], the yeast fitness worked out at 0.908.

Regarding GUGCCGUUGGCGUAAUGGUAACGCGUCUCCCUCCUGAGGAGAGGACUGCGGGUUCGAGUCCCGUACGGAACG [U3G A36G A43G], the yeast fitness was 0.735.

As to GUGCCGUUGGCGUAAUGGUAACGCGUCUCCCUCCUACGGAGAAGACUGCGGGUUCAAGUCCCGUACGGAACG [U3G A37C G56A], the yeast fitness was found to be 0.533.

Turning to GUGCCGUUGGCGUAAUGGUAACGCGUCUCCCUCCUCAGGAGAAGCCUGCGGGUUCGAAUCCCGUACGCAACG [U3G A36C A45C G58A G68C], the yeast fitness is at most 0.5.

On to GUGCCGUUGGCGUAAUGGUAACGCGUCUCCCUCCUACGGGGAAGACCGCGGGUUCGAGUCCCGUACGGAACG [U3G A37C A40G U47C], for which the yeast fitness was at most 0.5.

With GUGACGUUGGCGUAAUGGUAACGCGUCUCCCUCCUAAGGUGAAGACUGCGGGUUCGAGUCCCGUACGGAACG [U3G C4A A40U], the yeast fitness was 0.547.

With GUGCCGUUGGCGUAAUGGUAACGCGUCUCCCUCCUAUGGAGAAGACUGCGGGUUCGAGUCCCGUACGGAACG [U3G A37U], the yeast fitness amounted to 0.683.

With GUGCCGUUGGCGUAAUGGUAACGCGUCUCCCUCCUACGGAGUGGACUGCGGGUUCGACUCCUGUACGGAACG [U3G A37C A42U A43G G58C C62U], the yeast fitness is at most 0.5.

GUGCCGUUGGCGUAAUGGUAACGCGUCUCCCUCCUAAGGAGAAGACUGCGGGUUCGAGUCCCGUACGGAUCG [U3G A70U]: the yeast fitness stood at 0.831.

For GUGCCGUUGGCGUAAUGGUAGCGCGUCUCCGUUCUAAGGAGAUGACUGCGGGUUCAAGUCCCGUACGGUACG [U3G A21G C31G C33U A43U G56A A69U], the yeast fitness was at most 0.5.

GUGCCGUUGGCGUAAUGGUGACGCGUCUCCCUCCUAAGGAGAAGGCUGCGGGUUCGAGUCCCGUACGGAACG [U3G A20G A45G]: the yeast fitness stood at 0.75.

In the case of GUGCCGUUGGCGUAAUGGUAGCGCGUCUCCCUCCUAAGGAGAAGACUGCGGGUUCGAGUCCUGUACGGAACG [U3G A21G C62U], the yeast fitness is 0.538.

As for GUGCCGUUGGCGUAAUGGUAACGCGUCUCCCUCCUAAGGAGUAGACUGUGGGUUCGAGUCCCGUACGGAACG [U3G A42U C49U], the yeast fitness was found to be 0.613.

With GUGCCGUUGGCGUAAUGGUAACGCGUCUCCCUCCUAAGGAGAUGACUGCGGGUUCGAGUCCCGUACGGAACG [U3G A43U], the yeast fitness came to 1.08.

For the variant GUGCCGUUGGCGUAAUGGUAACGCGUCUCCCUCCUAAGGAGAGGACAGAGGGUUCGAGUCCCGUACGGAACG [U3G A43G U47A C49A], the yeast fitness came to 0.535.

Consider GUGCCGUUGGCGUAAUGGUAACGCGUCUCCCUCCUAAGGAGAAGACUGCGGGUUCGAGUCCCGUGCGGAACG [U3G A65G], for which the yeast fitness is 1.1.

Consider GUGCCGUUGGCGUAAUGGUAACGCGUCUCCCUCCUAAGGAGAGGUCUGCGGGUUCGAGUCCCGUACGGAACG [U3G A43G A45U], for which the yeast fitness worked out at 0.539.

For the variant GUGCCGUUGGCGUAAUGGUAACGCGUCUCCCUCCUUAGGAGAAGACUGCGGGUUCGAGUCCCGUACGGAACG [U3G A36U], the yeast fitness was 0.598.

On to GUGCCGUUGGCGUAAUGGUAACGCGUCUCCCUCCUGAGGAGAAGACUGCGGGUUCGAGUCCCGUACGGAACG [U3G A36G], for which the yeast fitness is 0.977.

In the case of GUGCCGUUGGCGUAAUGGUAACGCGUCUCCCUCCUAAGGAGACGACUACGGGUUCGAGUCCCGUACGGACCG [U3G A43C G48A A70C], the yeast fitness was determined as 0.617.

With GUGCCGUUGGCGUAAUGGUAACGCGUCUCCCUCCUAAGGAGAUGACUGCGGGCACGCGUCCCGUCCGGAACG [U3G A43U U53C U54A A57C A65C], the yeast fitness was at most 0.5.

In the case of GUGCCGUUGGCGUAAUGGUAGCGCGUCUCCCUCCUAACGAGAAGACUGUGGGUUCGAGUCCCGUACGGCACG [U3G A21G G38C C49U A69C], the yeast fitness is at most 0.5.

Consider GUGCCGUUGGCGUAAUGGUAACGCGUCUCCCUCCUAAGGAGCAGACUGCGGGUUCGAGUCCCGUACCGAACG [U3G A42C G67C], for which the yeast fitness is at most 0.5.

Turning to GUGACGUUGGGGUAAUGGUAACGCGUCUCCGUCCUAAGGAGAAGACUGCGGGUUCGAGUCCCGUACGGAACG [U3G C4A C11G C31G], the yeast fitness came out at 0.533.

As for GUGCCGUUGGCGUAAUGGUAACGCGUCUCCCUCCUAAGGAGAAGCCUGCGGGUCCGAGUCCCGUACGGUACG [U3G A45C U54C A69U], the yeast fitness worked out at 0.793.
